Laboratory results reported in ChEMBL document CHEMBL1955763, “Antimicrobial activity of sulfonamides containing 5-chloro-2-hydroxybenzaldehyde and 5-chloro-2-hydroxybenzoic acid scaffold” (Eur J Med Chem, 2012).

Tests used:
Type in all cases: functional
Trichosporon asahii = assay: Antifungal activity against Trichosporon asahii 1188 after 24 hrs by broth microdilution method; conditions: Trichosporon asahii, 1188, 24 h
How it was run: (§1)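 Microdilution broth per CLSI M27-A3 (yeasts) or M38-A2 (moulds) in RPMI 1640 with glutamine, buffered to pH 7.0 with 0.165 mol MOPS. Compounds were in DMSO. Final inoculum was 5 × 10³ ± 0.2 CFU/mL. Other conditions matched the antibacterial assay, with MIC as IC₉₀ read visually and at 540 nm. Determined twice, in duplicate.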

Aspergillus fumigatus = assay: Antifungal activity against Aspergillus fumigatus 231 after 24 hrs by broth microdilution method; conditions: Aspergillus fumigatus, 231, 24 h; how it was run: as §1
Lichtheimia corymbifera = assay: Antifungal activity against Absidia corymbifera 272 after 24 hrs by broth microdilution method; conditions: Lichtheimia corymbifera, 272, 24 h; how it was run: as §1
[1] = system: Trichophyton mentagrophytes; assay: Antifungal activity against Trichophyton mentagrophytes 445 after 24 hrs by broth microdilution method; conditions: Trichophyton mentagrophytes, 445, 24 h
[2] = system: Mycobacterium tuberculosis; assay: Antimycobacterial activity against Mycobacterium tuberculosis H37Rv 331/88 after 14 days; conditions: H37Rv 331/88, 336 h
[3] = system: Mycobacterium tuberculosis; assay: Antimycobacterial activity against Mycobacterium tuberculosis H37Rv 331/88 after 21 days; conditions: H37Rv 331/88, 504 h
How it was run: (§2)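 Micromethod in Sula semisynthetic medium, with compounds added as DMSO solutions over a two-fold series from 1000 down to 1. Inoculum for M. avium 330/88 was a 10⁻⁵ dilution. Plates were incubated at 37 °C and MIC was read after 14 and 21 days.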

Mycobacterium avium [4] = assay: Antimycobacterial activity against isoniazid-, rifampicin-, ofloxacin-, ethambutol-resistant Mycobacterium avium 330/88 after 14 days; conditions: 330/88, 336 h; how it was run: as §2
Mycobacterium avium [5] = assay: Antimycobacterial activity against isoniazid-, rifampicin-, ofloxacin-, ethambutol-resistant Mycobacterium avium 330/88 after 21 days; conditions: 330/88, 504 h; how it was run: as §2
Mycobacterium kansasii [6] = assay: Antimycobacterial activity against Mycobacterium kansasii 235/80 after 7 days; conditions: 235/80, 168 h
How it was run: (§3)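 Micromethod MIC in Sula semisynthetic medium, with compounds added as DMSO solutions at […]. Incubation at 37 °C. Inocula: M. kansasii 235/80 at dilution 10⁻⁴, clinical isolate 6509/96 at 10⁻⁵.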

Mycobacterium kansasii [7] = assay: Antimycobacterial activity against Mycobacterium kansasii 235/80 after 14 days; conditions: 235/80, 336 h; how it was run: as §3
Mycobacterium kansasii [8] = assay: Antimycobacterial activity against Mycobacterium kansasii 235/80 after 21 days; conditions: 235/80, 504 h; how it was run: as §3
Mycobacterium kansasii [9] = assay: Antimycobacterial activity against Mycobacterium kansasii 6509/96 after 7 days; conditions: 6509/96, 168 h; how it was run: as §3
Mycobacterium kansasii [10] = assay: Antimycobacterial activity against Mycobacterium kansasii 6509/96 after 14 days; conditions: 6509/96, 336 h; how it was run: as §3
Mycobacterium kansasii [11] = assay: Antimycobacterial activity against Mycobacterium kansasii 6509/96 after 21 days; conditions: 6509/96, 504 h; how it was run: as §3
Staphylococcus aureus [12] = assay: Antibacterial activity against Staphylococcus aureus CCM 4516/08 after 24 hrs by broth microdilution method; conditions: CCM 4516/08, 24 h
How it was run: (§4)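 Microdilution broth method modified from M07-A07, in Mueller-Hinton broth at pH 7.4 (±0.2). Compounds were dissolved in DMSO. Inoculum was made in sterile water to 0.5 McFarland (1.5 × 10⁸ CFU/mL). MIC was taken as IC₉₀, meaning ≥90% growth reduction versus the drug-free control. Growth was read visually and by absorbance at 540 nm.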

Staphylococcus aureus [13] = assay: Antibacterial activity against Staphylococcus aureus CCM 4516/08 after 48 hrs by broth microdilution method; conditions: CCM 4516/08, 48 h
How it was run: (§5)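 Broth microdilution modified from standard M07-A07 in Mueller-Hinton broth at pH 7.4 (±0.2). Compounds were dissolved in DMSO. Inoculum in sterile water was adjusted to 0.5 McFarland (1.5 × 10⁸ CFU/mL). MIC was taken as IC₉₀, i.e. ≥90% growth reduction versus control, read visually and spectrophotometrically at 540 nm.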

Staphylococcus aureus [14] = assay: Antibacterial activity against methicillin-resistant Staphylococcus aureus H 5996/08 after 24 hrs by broth microdilution method; conditions: H 5996/08, 24 h; how it was run: as §4
Staphylococcus aureus [15] = assay: Antibacterial activity against methicillin-resistant Staphylococcus aureus H 5996/08 after 48 hrs by broth microdilution method; conditions: H 5996/08, 48 h; how it was run: as §4
[16] = system: Staphylococcus epidermidis; assay: Antibacterial activity against methicillin-resistant Staphylococcus epidermidis H 6966/08 after 24 hrs by broth microdilution method; conditions: H 6966/08, 24 h; how it was run: as §4
[17] = system: Staphylococcus epidermidis; assay: Antibacterial activity against methicillin-resistant Staphylococcus epidermidis H 6966/08 after 48 hrs by broth microdilution method; conditions: H 6966/08, 48 h; how it was run: as §4
Candida albicans = assay: Antifungal activity against Candida albicans ATCC 44857 after 24 hrs by broth microdilution method; conditions: ATCC 44857, 24 h; how it was run: as §1
Candida tropicalis = assay: Antifungal activity against Candida tropicalis 156 after 24 hrs by broth microdilution method; conditions: Candida tropicalis, 156, 24 h; how it was run: as §1
Nakaseomyces glabratus = assay: Antifungal activity against Candida glabrata 20/I after 24 hrs by broth microdilution method; how it was run: as §1
Pichia kudriavzevii = assay: Antifungal activity against Candida krusei E58 after 24 hrs by broth microdilution method; conditions: E58, 24 h; how it was run: as §1
Escherichia coli = assay: Antibacterial activity against Escherichia coli CCM 4517 after 24 hrs by broth microdilution method; conditions: CCM 4517, 24 h; how it was run: as §5
Klebsiella pneumoniae [18] = assay: Antibacterial activity against Klebsiella pneumoniae D 11750/08 after 24 hrs by broth microdilution method; conditions: D 11750/08, 24 h; how it was run: as §5
Klebsiella pneumoniae [19] = assay: Antibacterial activity against ESBL-positive Klebsiella pneumoniae J 14368/08 after 24 hrs by broth microdilution method; conditions: J 14368/08, 24 h; how it was run: as §5
Pseudomonas aeruginosa = assay: Antibacterial activity against Pseudomonas aeruginosa CCM 1961 after 24 hrs by broth microdilution method; conditions: CCM 1961, 24 h; how it was run: as §5

Measured: MIC

Cc1cc(NS(=O)(=O)c2ccc(/N=C/c3cccc(Cl)c3)cc2)no1
31.2 µM: Staphylococcus aureus [12] | Staphylococcus aureus [14]
62.5 µM: [2] | Mycobacterium avium [5] | Staphylococcus aureus [13] | Staphylococcus aureus [15]
8 µM: Mycobacterium kansasii [7] | Mycobacterium kansasii [8]
125 µM: [3]
> 500 µM: [16] | [17]
32 µM: Mycobacterium avium [4]
500 µM: Trichosporon asahii | Aspergillus fumigatus | Lichtheimia corymbifera | [1] | Candida albicans | Candida tropicalis | Nakaseomyces glabratus | Pichia kudriavzevii
4 µM: Mycobacterium kansasii [6] | Mycobacterium kansasii [9] | Mycobacterium kansasii [10] | Mycobacterium kansasii [11]

Cc1cc(NS(=O)(=O)c2ccc(NC(=O)c3cccc(Cl)c3)cc2)no1
500 µM: Trichosporon asahii | Aspergillus fumigatus | Lichtheimia corymbifera | [1] | [2] | [3] | Mycobacterium avium [4] | Mycobacterium avium [5] | Candida albicans | Candida tropicalis | Nakaseomyces glabratus | Pichia kudriavzevii
> 500 µM: Staphylococcus aureus [12] | Staphylococcus aureus [13] | Staphylococcus aureus [14] | Staphylococcus aureus [15] | [16] | [17]
2 µM: Mycobacterium kansasii [6]
8 µM: Mycobacterium kansasii [7] | Mycobacterium kansasii [8] | Mycobacterium kansasii [9] | Mycobacterium kansasii [10] | Mycobacterium kansasii [11]

O=S(=O)(Nc1ncccn1)c1ccc(/N=C/c2cc(Cl)ccc2O)cc1
62.5 µM: Trichosporon asahii | Escherichia coli
500 µM: Klebsiella pneumoniae [18] | Klebsiella pneumoniae [19]
250 µM: [3] | Staphylococcus aureus [12] | Staphylococcus aureus [13]
> 500 µM: [16] | [17]
8 µM: Mycobacterium kansasii [6]
125 µM: [2] | Mycobacterium avium [4] | Mycobacterium avium [5] | Staphylococcus aureus [14] | Staphylococcus aureus [15] | Nakaseomyces glabratus
16 µM: Mycobacterium kansasii [7] | Mycobacterium kansasii [9]
32 µM: Mycobacterium kansasii [8] | Mycobacterium kansasii [10] | Mycobacterium kansasii [11]
≥ 500 µM: Pseudomonas aeruginosa
